Published values from different studies.
Protocols differ between the studies behind these lines.
Target: Activin receptor type-1-like (ACVRL1, Homo sapiens, UniProt P37023)

| Compound | read-out | method | tested at | remaining binding [%] |
| --- | --- | --- | --- | --- |
| COc1cnc(Nc2cccc(S(N)(=O)=O)c2)nc1N1CCN(c2ccccc2)C(=O)C1 | binding | competition with immobilised ligand | 1 µM | 95 |
| CCc1ccccc1C(=O)Nc1n[nH]c2c(C)c(F)c(C3C(C#N)=C(C)N(C)C(C)=C3C#N)cc12 | binding | competition with immobilised ligand | 1 µM | 75 |
| CC1CCCN1c1nccc(-c2cnn3ncccc23)n1 (stereo not shown) | binding | – | 1 µM | 89 |
| O=C(Nc1c[nH]nc1C(=O)NC1CCNCC1)c1cc(F)cc(F)c1 | binding | competition with immobilised ligand | 1 µM | 94 |
| FC(F)(F)Oc1cccc(-c2cnc3ccc(-c4ccncc4)nn23)c1 | cell-free assay | competition with immobilised ligand | 5 µM | 85 |
| CC(=O)N1CCC(c2ccc(C(=O)NC3=NCCN3)cc2C(F)(F)F)CC1 | binding | competition with immobilised ligand | 1 µM | 100 |
| COc1cnc(Nc2cccc(S(N)(=O)=O)c2)nc1N1CCN(c2ccccc2)CC1 | binding | competition with immobilised ligand | 1 µM | 98 |
| CCCCN(CCCC)C(=O)CN1C[C@@H](c2cc(OC)c3c(c2)OCO3)[C@H](C(=O)O)[C@H]1CC(C)(C)CCC | cell-free assay | competition with immobilised ligand | 1 µM | 99.4 |
| C=CC(=O)N1CCC(C(=O)NCC(=O)N2CCN(c3nc(-c4cnc(N)nc4C(F)F)nc(N4CCOCC4)n3)CC2)CC1 | binding | competition with immobilised ligand | 1 µM | 92 |
| O=C(NCCCN1CCOCC1)c1ccc(Nc2nccc(-c3cc4ccccc4s3)n2)cc1 | binding | competition with immobilised ligand | 1 µM | 100 |
| C[C@@H](c1ccc(-n2cnc3c(N)ncnc32)cc1)N1CCc2nn(C)c(Cc3ccccc3)c2C1=O | binding | competition with immobilised ligand | 0.1 µM | 66 |
| F[C@@H]1CCN(c2nccc(-c3cnn4ncccc34)n2)C1 | binding | – | 1 µM | 88 |
| COc1cc(-c2cn(C3CCc4c(F)cccc4N(CC(F)(F)F)C3=O)nn2)ccc1-n1cnc(C)c1 (stereo not shown) | cell-free assay | competition with immobilised ligand | 1 µM | 100 |
| Cc1cnn2ncc(-c3ccnc(N(C)C)n3)c2c1 | binding | – | 1 µM | 91 |
| COc1ncc2cc3ccccc3nc2c1C#N | binding | competition with immobilised ligand | 5 µM | 93 |
| CN(C)c1nccc(-c2cnc3ncccn23)n1 | binding | – | 1 µM | 100 |
| O=C(c1ccc(Nc2nccc(-c3cc4ccccc4s3)n2)cc1)N1CCC(N2CCCC2)CC1 | binding | competition with immobilised ligand | 1 µM | 100 |
| CC1=C(C#N)[C@@H](c2ccc3[nH]nc(C)c3c2)C(C#N)=C(c2ccc(Cl)cc2)N1 | binding | competition with immobilised ligand | 1 µM | 79 |
| CN(C)c1nccc(-c2cnn3ncccc23)n1 | binding | – | 1 µM | 100 |
| O=C(NCCCN1CCOCC1)c1ccc(Nc2ncc(Cl)c(-c3ccc(Cl)s3)n2)cc1 | binding | competition with immobilised ligand | 1 µM | 100 |
| FC(F)(F)c1ccc2c(c1)nc(-c1cccnc1)n2C1CC1 | cell-free assay | competition with immobilised ligand | 1 µM | 100 |
| N[C@H]1CCN(c2nccc(-c3cnn4ncccc34)n2)C1 | binding | – | 1 µM | 97 |
